{
  "source": "paper PMC10937897",
  "about": "(Sexual Medicine, 2024)",
  "key": {"[1]": {"target": "CYP2C9 (Homo sapiens, UniProt P11712)", "sequence (P11712 whole entry)": "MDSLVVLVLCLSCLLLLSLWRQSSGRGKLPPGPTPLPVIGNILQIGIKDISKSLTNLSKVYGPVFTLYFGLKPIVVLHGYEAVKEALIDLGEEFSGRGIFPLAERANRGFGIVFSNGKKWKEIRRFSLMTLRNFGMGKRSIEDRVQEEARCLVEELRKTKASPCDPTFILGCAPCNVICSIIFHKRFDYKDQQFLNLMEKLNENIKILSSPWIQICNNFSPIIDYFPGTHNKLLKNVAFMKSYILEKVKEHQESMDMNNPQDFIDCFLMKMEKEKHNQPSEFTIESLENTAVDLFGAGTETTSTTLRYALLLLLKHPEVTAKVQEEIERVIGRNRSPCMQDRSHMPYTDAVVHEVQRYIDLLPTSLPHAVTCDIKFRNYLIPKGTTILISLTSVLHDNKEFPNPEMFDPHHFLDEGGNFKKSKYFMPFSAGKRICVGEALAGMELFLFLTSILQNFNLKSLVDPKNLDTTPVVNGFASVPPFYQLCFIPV", "assay": "Preliminary in vitro metabolism study, CYP2C9", "type": "in vitro ADME", "details": "preliminary previously unreported in vitro study"}, "[2]": {"system": "healthy Chinese males", "assay": "Safety and tolerability", "type": "in vivo, human", "procedure,_shortened": "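Healthy Chinese males aged 22–45 y with BMI 19.0–24.0 kg/m2, 10 per group. They took 30 or 60 mg oral test compound tablets once daily for 5 days after an overnight fast, with standardized diets. Monitoring covered physical and ophthalmologic exams, vital signs, 12-lead ECG and labs (hematology, chemistry, coagulation, urinalysis), with a day-8 follow-up. The investigator graded AEs for severity and drug relationship, coded in MedDRA 20.0.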"}, "[3]": {"system": "PDE3", "details": "cited from earlier work"}, "[4]": {"type": "in vivo, human", "details": "for AUC0-24 / Cmax / T1/2 / Cmin,ss / Cmax,ss: geometric mean (CV%); for Tmax: median (range); for C24: mean (SD)", "procedure,_shortened": "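Males took 30 or 60 mg oral test compound once daily for 5 days, fasted, 10 per group. Blood (5 mL) was drawn predose and 0.25–24 h postdose on days 1 and 5, and predose on days 3 and 4. Serum (3500 rpm, 10 min, 4 °C; stored –70 °C) was assayed for parent and M1, M5, M12 by LC-MS/MS MRM, linear 0.5–1000 ng/mL. Parameters came from noncompartmental analysis, reported as geometric mean (CV%), Tmax median (range), C24 mean (SD).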"}, "[5]": {"system": "PDE6", "details": "cited from earlier work"}, "[6]": {"system": "PDE11", "details": "cited from earlier work"}, "[7]": {"target": "CYP3A4 (Homo sapiens, UniProt P08684)", "sequence (P08684 whole entry)": "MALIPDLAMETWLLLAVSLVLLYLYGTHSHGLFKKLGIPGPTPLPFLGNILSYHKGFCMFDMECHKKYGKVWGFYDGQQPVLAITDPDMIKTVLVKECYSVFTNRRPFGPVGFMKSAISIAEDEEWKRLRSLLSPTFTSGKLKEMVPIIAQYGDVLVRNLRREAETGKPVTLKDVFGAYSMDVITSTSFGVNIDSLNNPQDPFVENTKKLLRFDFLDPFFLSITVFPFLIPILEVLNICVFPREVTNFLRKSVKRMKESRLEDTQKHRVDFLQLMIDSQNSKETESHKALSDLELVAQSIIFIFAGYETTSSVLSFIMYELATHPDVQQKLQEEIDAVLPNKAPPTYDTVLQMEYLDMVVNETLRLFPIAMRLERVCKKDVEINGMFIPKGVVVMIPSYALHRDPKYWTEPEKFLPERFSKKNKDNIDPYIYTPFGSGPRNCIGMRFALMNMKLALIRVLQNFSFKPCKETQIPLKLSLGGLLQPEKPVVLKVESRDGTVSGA", "assay": "Preliminary in vitro metabolism study, CYP3A4", "type": "in vitro ADME", "details": "preliminary previously unreported in vitro study"}, "[8]": {"system": "PDE9", "details": "cited from earlier work"}, "[9]": {"details": "30 mg once daily 5 days, n=10, probably or possibly related to the study drug"}, "[10]": {"details": "60 mg once daily 5 days, n=10, probably or possibly related to the study drug"}, "[11]": {"details": "5-day once-daily doses at 30 and 60 mg"}, "[12]": {"details": "30 mg oral once daily, day 1, serum, n=10"}, "[13]": {"details": "30 mg oral once daily, day 5, serum, n=9"}, "[14]": {"details": "60 mg oral once daily, day 1, serum, n=10"}, "[15]": {"details": "60 mg oral once daily, day 5, serum, n=10"}},
  "note": "Structures can show the parent of a compound that is named as a salt. Where two headings read alike, the source gives them in different places. Marks after values point to notes of the source that are not given here.",
  "data": [
    {"smiles": "CCCc1nn(C)c2c(=O)[nH]c(-c3cc(S(=O)(=O)N4C[C@@H](C)N[C@@H](C)C4)ccc3OCC)nc12", "note": "[Aildenafil, aildenafil citrate]", "values": [
      {"measurement": "involvement of CYP2C9 in the metabolism", "setting": "[1]", "value": "involvement"},
      {"measurement": "Blood glucose: elevated: Cases, No.", "setting": "[2]; 30 mg once daily 5 days, n=10", "value": 0, "unit": "No."},
      {"measurement": "Blood glucose: elevated: Participants, No. (%)", "setting": "[2]; 30 mg once daily 5 days, n=10", "value": "0 (0) No. (%)"},
      {"measurement": "Fatigue: Cases, No.", "setting": "[2]; 30 mg once daily 5 days, n=10", "value": 0, "unit": "No."},
      {"measurement": "Fatigue: Participants, No. (%)", "setting": "[2]; 30 mg once daily 5 days, n=10", "value": "0 (0) No. (%)"},
      {"measurement": "Head discomfort: Cases, No.", "setting": "[2]; 30 mg once daily 5 days, n=10", "value": 0, "unit": "No."},
      {"measurement": "Head discomfort: Participants, No. (%)", "setting": "[2]; 30 mg once daily 5 days, n=10", "value": "0 (0) No. (%)"},
      {"measurement": "Lymphocyte count: decreased: Cases, No.", "setting": "[2]; 30 mg once daily 5 days, n=10", "value": 0, "unit": "No."},
      {"measurement": "Lymphocyte count: decreased: Participants, No. (%)", "setting": "[2]; 30 mg once daily 5 days, n=10", "value": "0 (0) No. (%)"},
      {"measurement": "Lymphocyte percentage: decreased: Cases, No.", "setting": "[2]; 30 mg once daily 5 days, n=10", "value": 0, "unit": "No."},
      {"measurement": "Lymphocyte percentage: decreased: Participants, No. (%)", "setting": "[2]; 30 mg once daily 5 days, n=10", "value": "0 (0) No. (%)"},
      {"measurement": "Myalgia: Cases, No.", "setting": "[2]; 30 mg once daily 5 days, n=10", "value": 0, "unit": "No."},
      {"measurement": "Myalgia: Participants, No. (%)", "setting": "[2]; 30 mg once daily 5 days, n=10", "value": "0 (0) No. (%)"},
      {"measurement": "Chest discomfort: Cases, No.", "setting": "[2]; [9]", "value": "1^a No."},
      {"measurement": "Chest discomfort: Participants, No. (%)", "setting": "[2]; [9]", "value": "1 (10.0)^a No. (%)"},
      {"measurement": "Vomiting: Cases, No.", "setting": "[2]; [9]", "value": "1^a No."},
      {"measurement": "Vomiting: Participants, No. (%)", "setting": "[2]; [9]", "value": "1 (10.0)^a No. (%)"},
      {"measurement": "Chest discomfort: Cases, No.", "setting": "[2]; 60 mg once daily 5 days, n=10", "value": 0, "unit": "No."},
      {"measurement": "Chest discomfort: Participants, No. (%)", "setting": "[2]; 60 mg once daily 5 days, n=10", "value": "0 (0) No. (%)"},
      {"measurement": "Influenza-like illness: Cases, No.", "setting": "[2]; 60 mg once daily 5 days, n=10", "value": 1, "unit": "No."},
      {"measurement": "Influenza-like illness: Participants, No. (%)", "setting": "[2]; 60 mg once daily 5 days, n=10", "value": "1 (10.0) No. (%)"},
      {"measurement": "Vomiting: Cases, No.", "setting": "[2]; 60 mg once daily 5 days, n=10", "value": 0, "unit": "No."},
      {"measurement": "Vomiting: Participants, No. (%)", "setting": "[2]; 60 mg once daily 5 days, n=10", "value": "0 (0) No. (%)"},
      {"measurement": "Blood glucose: elevated: Cases, No.", "setting": "[2]; [10]", "value": "1^a No."},
      {"measurement": "Blood glucose: elevated: Participants, No. (%)", "setting": "[2]; [10]", "value": "1 (10.0)^a No. (%)"},
      {"measurement": "Fatigue: Cases, No.", "setting": "[2]; [10]", "value": "2^a No."},
      {"measurement": "Head discomfort: Cases, No.", "setting": "[2]; [10]", "value": "1^a No."},
      {"measurement": "Head discomfort: Participants, No. (%)", "setting": "[2]; [10]", "value": "1 (10.0)^a No. (%)"},
      {"measurement": "Lymphocyte count: decreased: Cases, No.", "setting": "[2]; [10]", "value": "1^a No."},
      {"measurement": "Lymphocyte count: decreased: Participants, No. (%)", "setting": "[2]; [10]", "value": "1 (10.0)^a No. (%)"},
      {"measurement": "Lymphocyte percentage: decreased: Cases, No.", "setting": "[2]; [10]", "value": "1^a No."},
      {"measurement": "Lymphocyte percentage: decreased: Participants, No. (%)", "setting": "[2]; [10]", "value": "1 (10.0)^a No. (%)"},
      {"measurement": "fatalities or serious AEs", "setting": "[2]; [11]", "value": "no fatalities or serious AEs"},
      {"measurement": "impact on heart rate, blood pressure, or visual function", "setting": "[2]; [11]", "value": "no clinically significant impact"},
      {"measurement": "severity of observed AEs", "setting": "[2]; [11]", "value": "mild to moderate"},
      {"measurement": "instances of AEs assessed by the investigator to be linked to the study drug", "setting": "[2]; both dose groups, 20 participants", "value": 26},
      {"measurement": "creatine kinase compared with baseline", "setting": "[2]; day 4", "value": "failed to reveal any noteworthy deviations"},
      {"measurement": "inhibition ratio relative to similar products", "setting": "[3]", "value": 0.75},
      {"measurement": "AUC0-24", "setting": "[4]; [12]", "value": "313.78 (45.3) h·ng/mL"},
      {"measurement": "Cmax", "setting": "[4]; [12]", "value": "81.03 (45.3) ng/mL"},
      {"measurement": "T1/2", "setting": "[4]; [12]", "value": "2.75 (21.2) h"},
      {"measurement": "Tmax", "setting": "[4]; 30 mg oral once daily, day 1, serum", "value": "1.00 (0.50-2.00) h"},
      {"measurement": "C24", "setting": "[4]; 30 mg oral once daily, day 5, serum concentration at 24 hours", "value": "0.92 (148.0)^b ng/mL"},
      {"measurement": "AUC0-24", "setting": "[4]; [13]", "value": "346.23 (51.8)^b h·ng/mL"},
      {"measurement": "Cmin,ss", "setting": "[4]; [13]", "value": "1.05 (75.7)^b ng/mL"},
      {"measurement": "T1/2", "setting": "[4]; [13]", "value": "3.61 (38.1)^b h"},
      {"measurement": "Cmax,ss", "setting": "[4]; 30 mg oral once daily, day 5, serum, n=10", "value": "84.61 (55.9) ng/mL"},
      {"measurement": "Tmax", "setting": "[4]; 30 mg oral once daily, day 5, serum", "value": "0.75 (0.25-2.00) h"},
      {"measurement": "C24", "setting": "[4]; 60 mg oral once daily, day 1, serum concentration at 24 hours", "value": "1.71 (54.1) ng/mL"},
      {"measurement": "AUC0-24", "setting": "[4]; [14]", "value": "963.18 (44.8) h·ng/mL"},
      {"measurement": "Cmax", "setting": "[4]; [14]", "value": "199.10 (37.8) ng/mL"},
      {"measurement": "T1/2", "setting": "[4]; [14]", "value": "3.26 (19.7) h"},
      {"measurement": "Tmax", "setting": "[4]; 60 mg oral once daily, day 1, serum", "value": "1.00 (0.50-2.00) h"},
      {"measurement": "C24", "setting": "[4]; 60 mg oral once daily, day 5, serum concentration at 24 hours", "value": "3.85 (66.8) ng/mL"},
      {"measurement": "AUC0-24", "setting": "[4]; [15]", "value": "1683.67 (45.1) h·ng/mL"},
      {"measurement": "Cmax,ss", "setting": "[4]; [15]", "value": "319.71 (23.8) ng/mL"},
      {"measurement": "Cmin,ss", "setting": "[4]; [15]", "value": "3.61 (61.3) ng/mL"},
      {"measurement": "T1/2", "setting": "[4]; [15]", "value": "3.38 (24.2) h"},
      {"measurement": "Tmax", "setting": "[4]; 60 mg oral once daily, day 5, serum", "value": "0.88 (0.50-3.00) h"},
      {"measurement": "amount in the blood at 24 hours relative to Cmax", "setting": "[4]; after the first dose, 30 or 60 mg", "value": "less than 1/20"},
      {"measurement": "inhibition ratio relative to similar products", "setting": "[5]", "value": 0.30},
      {"measurement": "inhibition ratio relative to similar products", "setting": "[6]", "value": 0.49},
      {"measurement": "involvement of CYP3A4 in the metabolism", "setting": "[7]", "value": "involvement"},
      {"measurement": "inhibition ratio relative to similar products", "setting": "[8]", "value": 0.06}
    ]}
  ]
}
